Results published in ChEMBL document CHEMBL1772982, “In vitro and in vivo trypanocidal activity of flavonoids from Delphinium staphisagria against Chagas disease” (J Nat Prod, 2011).
The source made the active and inactive calls.

How the values were obtained:
Trypanosoma cruzi [1] = assay: Antitrypanosomal activity against epimastigote form of Trypanosoma cruzi assessed as inhibition of parasite growth; type: functional, organism-based
Procedure, shortened: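 Exponential-phase epimastigotes at 2 × 10^6 parasites/mL were exposed to 1, 10, 25, 50 and 100 μM compound in medium containing 0.01% DMSO. Parasites were counted by hemocytometer at 24, 48 and 72 h.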

Vero = assay: Cytotoxicity against african green monkey Vero cells assessed as cell viability after 72 hrs by FACS analysis; type: cell-based; settings: Chlorocebus sabaeus
[2] = Selectivity index, ratio of IC50 for african green monkey Vero cells to IC50 for epimastigote form of Trypanosoma cruzi; type: toxicity, cell-based; settings: Vero cells (versus epimastigote form of Trypanosoma cruzi), read-out: Ratio IC50
Trypanosoma cruzi [3] = assay: Antitrypanosomal activity against metacyclic forms of Trypanosoma cruzi infected in vero cells assessed as inhibition of infection at IC25 concentration after 12 hrs; type: functional
Procedure, shortened: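 Vero cells were seeded at 1 × 10^5 per well on coverslips, grown 2 days, and infected with metacyclic forms at 10:1, with compounds at IC25 present for 12 h at 37 °C. After washing, cultures were grown 10 days. Methanol-fixed, Giemsa-stained cells (>100 per sample) were scored for percent infected and amastigotes per cell. Results are means of four determinations.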

Trypanosoma cruzi [4] = assay: Antitrypanosomal activity against metacyclic forms of Trypanosoma cruzi infected in vero cells assessed as decrease in trypomastigotes at IC25 concentration after 12 hrs; type: functional; design: scale not given: the % may be the effect or the level left
Procedure, shortened: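 Vero cells were seeded at 1 × 10^5 per well on coverslips, grown 2 days, then infected with metacyclic forms at 10:1. Compounds at IC25 were added at infection for 12 h at 37 °C, 5% CO2, then washed out. Cultures were kept 10 days with medium renewed every 48 h. Trypomastigotes released into the medium were counted.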

Trypanosoma cruzi [5] = assay: Antitrypanosomal activity against blood trypomastigote forms of Trypanosoma cruzi infected in BALB/c mouse assessed as mouse survival rate at 1 mg/kg, ip administered 7 days postinfection once daily for 5 days; type: functional
Procedure, shortened: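 T. cruzi Maracay strain; groups of five female BALB/c mice (6–8 weeks, 25–30 g) infected ip with 1 × 10³ bloodstream forms. Starting day 7 post-infection, ip dosing at 1 mg/kg/day in saline for five consecutive days; infected controls received vehicle. Mortality recorded over the study alongside parasitemia, which was counted every two days from tail blood in a Neubauer chamber.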

Trypanosoma cruzi [6] = assay: Antitrypanosomal activity against blood trypomastigote forms of Trypanosoma cruzi infected in BALB/c mouse assessed as decrease in parasitemia at 5 mg/kg, ip administered 7 days post infection once daily for 5 days measured on day 22 post infection by […] relative to control; type: functional, organism-based; design: dose 5 mg/kg
Procedure, shortened: (§1)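 Female BALB/c mice (6–8 weeks, five per group) were infected ip with 1 × 10^3 bloodstream forms and treated ip in saline on days 7–12 post-infection; controls received vehicle. Every two days, 5 μL tail blood was diluted 1:15 in citrate/lysis buffer (pH 7.2) and parasites counted in a Neubauer chamber. Decrease is relative to the untreated infected group.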

Trypanosoma cruzi [7] = assay: Antitrypanosomal activity against blood trypomastigote forms of Trypanosoma cruzi infected in BALB/c mouse assessed as decrease in parasitemia at 5 mg/kg, ip administered 7 days post infection once daily for 5 days measured after 40 days post infection by […] relative to control; type: functional; design: scale not given: the % may be the effect or the level left; settings: route intraperitoneal; procedure, shortened: as §1
Trypanosoma cruzi [8] = assay: Antitrypanosomal activity against blood trypomastigote forms of Trypanosoma cruzi infected in BALB/c mouse assessed as decrease in anti-parasite antibodies level at 5 mg/kg, ip administered 7 days post infection once daily for 5 days measured after […] by ELISA relative to control; type: functional, organism-based; design: dose 5 mg/kg
Procedure, shortened: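 Female BALB/c mice (6–8 weeks) were infected ip; groups of four received ip treatment days 7–12 post-infection. Sera taken on days 40 and 90 were diluted 1:100 and run in ELISA against excreted Fe-SOD antigen from epimastigotes, read at 490 nm. Cutoff was the mean of negative controls plus 3 SD. The change was taken as absorbance on day 90 minus day 40.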

Trypanosoma cruzi [9] = assay: Antitrypanosomal activity against Trypanosoma cruzi epimastigotes assessed as increase in vacuolization at IC25 concentration after 72 hrs by transmission electron microscopy; type: functional, organism-based
Procedure, shortened: (§2)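 Epimastigotes at 5 × 10^6 cells/mL were exposed to test compounds at their IC25 for 72 h. Morphology was assessed by transmission electron microscopy against untreated parasites.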

Trypanosoma cruzi [10] = assay: Antitrypanosomal activity against Trypanosoma cruzi epimastigotes assessed as shrinkage of the protozoa at IC25 concentration after 72 hrs by transmission electron microscopy; type: functional, organism-based; procedure, shortened: as §2
Trypanosoma cruzi [11] = assay: Antitrypanosomal activity against Trypanosoma cruzi epimastigotes assessed as cytoplasmic membrane burst at IC25 concentration after 72 hrs by transmission electron microscopy; type: functional, organism-based; procedure, shortened: as §2
Trypanosoma cruzi [12] = assay: Antitrypanosomal activity against Trypanosoma cruzi epimastigotes assessed as undulating cytoplasm membrane at IC25 concentration after 72 hrs by transmission electron microscopy; type: functional, organism-based; procedure, shortened: as §2
Trypanosoma cruzi [13] = assay: Antitrypanosomal activity against Trypanosoma cruzi epimastigotes assessed as dilated mitochondria at IC25 concentration after 72 hrs by transmission electron microscopy; type: functional, organism-based; procedure, shortened: as §2
Mus musculus = assay: Toxicity in BALB/c mouse assessed as mortality at 5 mg/kg, ip; type: organism-based; design: dose 5 mg/kg, route intraperitoneal; settings: in vivo
Trypanosoma cruzi [14] = assay: Antitrypanosomal activity against Trypanosoma cruzi epimastigotes assessed as star-shaped and wavy cytoplasm membrane at IC25 concentration after 72 hrs by transmission electron microscopy; type: functional, organism-based; procedure, shortened: as §2

Q: For `CC(=O)O[C@H]1[C@H](Oc2c(-c3ccc(O)cc3)oc3cc(O)cc(O)c3c2=O)O[C@H](CO)[C@@H](O)[C@@H]1O`, which IC50 (Trypanosoma cruzi [1]) is on record?
A: 6.5 µM

Q: And the IC50 (Vero)?
A: 294 µM

Q: What about the selectivity ratio [2] of the same compound?
A: 45.2

Q: What about the “inhibition (INH)” value (Trypanosoma cruzi [3]) of the same compound?
A: 88%

Q: And the Activity (Trypanosoma cruzi [4])?
A: 78%

Q: And the Activity (Trypanosoma cruzi [5])?
A: Active

Q: And the Activity (Trypanosoma cruzi [6])?
A: Active

Q: And the Activity (Trypanosoma cruzi [7])?
A: 23%

Q: What about the Activity (Trypanosoma cruzi [8]) of the same compound?
A: Active

Q: And the Activity (Trypanosoma cruzi [9])?
A: Active

Q: What about the Activity (Trypanosoma cruzi [10]) of the same compound?
A: Active

Q: What about the Activity (Trypanosoma cruzi [11]) of the same compound?
A: Active

Q: And the Activity (Trypanosoma cruzi [12])?
A: Active

Q: What about the Activity (Trypanosoma cruzi [13]) of the same compound?
A: Active

Q: And the Activity (Mus musculus)?
A: Non-toxic

Q: For `CC(=O)O[C@H]1[C@H](Oc2c(-c3ccc(O)cc3)oc3cc(O[C@@H]4O[C@H](CO)[C@@H](O)[C@H](O)[C@H]4O)cc(O)c3c2=O)O[C@H](CO)[C@@H](O)[C@@H]1O`, which IC50 (Trypanosoma cruzi [1]) is on record?
A: 21.7 µM

Q: What about the IC50 (Vero) of the same compound?
A: > 1000 µM

Q: And the selectivity ratio [2]?
A: > 46.1

Q: And the “inhibition (INH)” value (Trypanosoma cruzi [3])?
A: 85%

Q: What about the Activity (Trypanosoma cruzi [4]) of the same compound?
A: 77%

Q: And the Activity (Trypanosoma cruzi [5])?
A: Active

Q: What about the Activity (Trypanosoma cruzi [6]) of the same compound?
A: Active

Q: And the Activity (Trypanosoma cruzi [7])?
A: 23%

Q: What about the Activity (Trypanosoma cruzi [8]) of the same compound?
A: Active

Q: And the Activity (Trypanosoma cruzi [9])?
A: Active

Q: What about the Activity (Trypanosoma cruzi [10]) of the same compound?
A: Active

Q: And the Activity (Mus musculus)?
A: Non-toxic

Q: For `CC(=O)O[C@H]1[C@H](Oc2c(-c3ccc(O)c(O)c3)oc3cc(O[C@H]4O[C@H](C)[C@@H](O)[C@H](O)[C@@H]4O)cc(O)c3c2=O)O[C@H](CO)[C@@H](O)[C@@H]1O`, which IC50 (Trypanosoma cruzi [1]) is on record?
A: 27.3 µM

Q: And the IC50 (Vero)?
A: > 1000 µM

Q: And the selectivity ratio [2]?
A: > 36.6

Q: What about the “inhibition (INH)” value (Trypanosoma cruzi [3]) of the same compound?
A: 65%

Q: What about the Activity (Trypanosoma cruzi [4]) of the same compound?
A: 58%

Q: What about the Activity (Trypanosoma cruzi [5]) of the same compound?
A: Active

Q: And the Activity (Trypanosoma cruzi [6])?
A: Active

Q: And the Activity (Trypanosoma cruzi [7])?
A: 23%

Q: And the Activity (Trypanosoma cruzi [8])?
A: Active

Q: And the Activity (Trypanosoma cruzi [9])?
A: Active

Q: What about the Activity (Trypanosoma cruzi [10]) of the same compound?
A: Active

Q: What about the Activity (Mus musculus) of the same compound?
A: Non-toxic

Q: Which IC50 (Trypanosoma cruzi [1]) does the source give for `CC(=O)OC[C@H]1O[C@@H](Oc2c(-c3ccc(OC(C)=O)cc3)oc3cc(OC(C)=O)cc(OC(C)=O)c3c2=O)[C@H](OC(C)=O)[C@@H](OC(C)=O)[C@@H]1OC(C)=O` [ASTRAGALIN HEPTAACETATE] here?
A: 0.8 µM

Q: What about the IC50 (Vero) of the same compound?
A: 164 µM

Q: And the selectivity ratio [2]?
A: 205

Q: What about the “inhibition (INH)” value (Trypanosoma cruzi [3]) of the same compound?
A: 91%

Q: And the Activity (Trypanosoma cruzi [4])?
A: 95%

Q: What about the Activity (Trypanosoma cruzi [5]) of the same compound?
A: Active

Q: And the Activity (Trypanosoma cruzi [6])?
A: Active

Q: What about the Activity (Trypanosoma cruzi [7]) of the same compound?
A: 23%

Q: What about the Activity (Trypanosoma cruzi [8]) of the same compound?
A: Active

Q: What about the Activity (Trypanosoma cruzi [9]) of the same compound?
A: Active

Q: What about the Activity (Trypanosoma cruzi [10]) of the same compound?
A: Active

Q: What about the Activity (Mus musculus) of the same compound?
A: Non-toxic

Q: Which IC50 (Trypanosoma cruzi [1]) does the source give for `O=c1c(O[C@@H]2O[C@H](CO)[C@@H](O)[C@H](O)[C@H]2O)c(-c2ccc(O)cc2)oc2cc(O)cc(O)c12` [ASTRAGALIN] here?
A: 15.7 µM

Q: And the IC50 (Vero)?
A: 174 µM

Q: And the selectivity ratio [2]?
A: 11.1

Q: What about the “inhibition (INH)” value (Trypanosoma cruzi [3]) of the same compound?
A: 64%

Q: And the Activity (Trypanosoma cruzi [4])?
A: 65%

Q: What about the Activity (Trypanosoma cruzi [5]) of the same compound?
A: Active

Q: What about the Activity (Trypanosoma cruzi [6]) of the same compound?
A: Active

Q: And the Activity (Trypanosoma cruzi [7])?
A: 23%

Q: What about the Activity (Trypanosoma cruzi [8]) of the same compound?
A: Active

Q: And the Activity (Trypanosoma cruzi [9])?
A: Active

Q: What about the Activity (Trypanosoma cruzi [10]) of the same compound?
A: Active

Q: What about the Activity (Trypanosoma cruzi [11]) of the same compound?
A: Active

Q: What about the Activity (Trypanosoma cruzi [12]) of the same compound?
A: Active

Q: What about the Activity (Mus musculus) of the same compound?
A: Non-toxic

Q: Which results are given for `O=C(Cn1ccnc1[N+](=O)[O-])NCc1ccccc1` [BENZNIDAZOLE]?
A: inhibition (INH) (Trypanosoma cruzi [3]): 39%; Activity (Trypanosoma cruzi [4]): 37%; survival at 1 mg/kg (Trypanosoma cruzi [5]; route intraperitoneal): 80%

Q: Which IC50 (Trypanosoma cruzi [1]) does the source give for `CC(=O)OC[C@H]1O[C@@H](Oc2cc(OC(C)=O)c3c(=O)c(O[C@@H]4O[C@H](COC(C)=O)[C@@H](OC(C)=O)[C@H](OC(C)=O)[C@H]4OC(C)=O)c(-c4ccc(OC(C)=O)cc4)oc3c2)[C@H](OC(C)=O)[C@@H](OC(C)=O)[C@@H]1OC(C)=O` [PAEONOSIDE DECAACETATE] here?
A: 17.2 µM

Q: And the IC50 (Vero)?
A: > 1000 µM

Q: What about the selectivity ratio [2] of the same compound?
A: > 58.1

Q: What about the “inhibition (INH)” value (Trypanosoma cruzi [3]) of the same compound?
A: 82%

Q: And the Activity (Trypanosoma cruzi [4])?
A: 85%

Q: What about the Activity (Trypanosoma cruzi [5]) of the same compound?
A: Active

Q: And the Activity (Trypanosoma cruzi [6])?
A: Active

Q: And the Activity (Trypanosoma cruzi [7])?
A: 23%

Q: What about the Activity (Trypanosoma cruzi [8]) of the same compound?
A: Active

Q: And the Activity (Trypanosoma cruzi [9])?
A: Active

Q: What about the Activity (Trypanosoma cruzi [10]) of the same compound?
A: Active

Q: What about the Activity (Trypanosoma cruzi [11]) of the same compound?
A: Active

Q: What about the Activity (Trypanosoma cruzi [12]) of the same compound?
A: Active

Q: What about the Activity (Trypanosoma cruzi [14]) of the same compound?
A: Active

Q: And the Activity (Mus musculus)?
A: Non-toxic

Q: With `C[C@H]1O[C@H](Oc2cc(O)c3c(=O)c(O[C@@H]4O[C@H](CO)[C@@H](O)[C@H](O)[C@H]4O)c(-c4ccc(O)c(O)c4)oc3c2)[C@@H](O)[C@@H](O)[C@@H]1O` [PETIOLAROSIDE] as the compound, how does the IC50 (Trypanosoma cruzi [1]) read?
A: 30.3 µM

Q: And the IC50 (Vero)?
A: > 1000 µM

Q: And the selectivity ratio [2]?
A: > 33

Q: What about the “inhibition (INH)” value (Trypanosoma cruzi [3]) of the same compound?
A: 68%

Q: And the Activity (Trypanosoma cruzi [4])?
A: 72%

Q: What about the Activity (Trypanosoma cruzi [5]) of the same compound?
A: Active

Q: And the Activity (Trypanosoma cruzi [6])?
A: Active

Q: What about the Activity (Trypanosoma cruzi [7]) of the same compound?
A: 23%

Q: What about the Activity (Trypanosoma cruzi [8]) of the same compound?
A: Active

Q: What about the Activity (Trypanosoma cruzi [9]) of the same compound?
A: Active

Q: And the Activity (Trypanosoma cruzi [10])?
A: Active

Q: And the Activity (Mus musculus)?
A: Non-toxic
